Converted amounts (≈) assume the structure as drawn.
What was measured:
[1] = biological target: T1, Vascular endothelial growth factor receptor 2 (Homo sapiens, UniProt P35968); experiment: In vitro inhibitory concentration against human vascular endothelial growth factor receptor 2
Outline: (§1)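 Baculovirus-expressed human kinase cytoplasmic domains; ELISA-type assay with time-resolved fluorescence readout (Eu-N1 antiphosphotyrosine antibody). […] For VEGF-R2, PLC-γ/GST fusion substrate and 15 min at 37 °C.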

[2] = biological target: T1, Vascular endothelial growth factor receptor 2; experiment: Inhibition of Vascular endothelial growth factor receptor 2 autophosphorylation by VEGF in human umbilical vein endothelial cells (HUVECs) at 10 nM; assay type: cell-based; settings: HUVEC
Outline: (§2)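 Subconfluent HUVECs serum-starved 1 h at 37 °C in EBM-2 with 0.05% BSA, with drug or DMSO present, then stimulated with 10 ng/mL human VEGF for 5 min. Lysates protein-normalized, anti-VEGF-R2 immunoprecipitated, run on SDS-PAGE, antiphosphotyrosine immunoblot, ECL.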

[3] = biological target: T1, Vascular endothelial growth factor receptor 2; experiment: Inhibition of Vascular endothelial growth factor receptor 2 autophosphorylation by VEGF in human umbilical vein endothelial cells (HUVECs) at 50 nM; assay type: cell-based; settings: HUVEC; outline: as §2
[4] = biological target: T1, Vascular endothelial growth factor receptor 2; experiment: Inhibition of Vascular endothelial growth factor receptor 2 autophosphorylation by VEGF in human umbilical vein endothelial cells (HUVECs) at 200 nM; assay type: cell-based; settings: HUVEC; outline: as §2
[5] = biological target: T1, Vascular endothelial growth factor receptor 2; experiment: Inhibition of Vascular endothelial growth factor receptor 2 autophosphorylation by VEGF in human umbilical vein endothelial cells (HUVECs) at 100 nM; assay type: cell-based; settings: HUVEC; outline: as §2
[6] = Plasma level in rats at 30 mg/kg; assay type: ADME, organism-based; design: dose 30 mg/kg; settings: rat
Outline: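 Fasted adult male Sprague–Dawley rats (n = 3) given a single oral gavage dose at 2 mL/kg in 3:1 gelucire/PG vehicle. Plasma prepared by acetonitrile protein precipitation and analyzed by HPLC–tandem MS.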

[7] = Solubility was determined; assay type: physicochemical
[8] = biological target: Cyclin-dependent kinase 1/cyclin B (Homo sapiens, UniProt P06493); experiment: Inhibition of Cyclin-dependent kinase 1-cyclin B; assay type: protein-complex assay
Outline: (§3)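 Enzymes were baculovirus-expressed recombinant human cytoplasmic domains: CDK1/cyclinB and CHK1.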

[9] = biological target: Fibroblast growth factor receptor 1 (Homo sapiens, UniProt P11362); experiment: Inhibition of Fibroblast growth factor receptor 1
Mus musculus [10] = experiment: Inhibition of murine SVR angiosarcoma in mice administered b.i.d. for 10 days; assay type: functional; settings: oral, 240 h, read-out: MED
Outline: (§4)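 Female athymic nu/nu mice, 6–8 weeks old; 1×10^6 SVR murine angiosarcoma cells implanted sc in right flank with Matrigel (1:1 v/v). At tumor volumes of 80–180 mm³, randomized (usually 8–10/group) and dosed orally b.i.d. (T = 0, 8 h), 0.35–23.8 mg/kg at 100 μL/dose; vehicles PG:Tween 80 (1:1) or 1% HOAc. Caliper tumor volumes every 3–4 days; Mann–Whitney test.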

Mus musculus [11] = experiment: In vivo antitumor activity against SVR tumor growth in nude mice by oral administration of 10 mg/kg b.i.d. for 10 days; assay type: functional; settings: 240 h; outline: as §4
Mus musculus [12] = experiment: Antitumor activity against SVR tumor growth in mice by administration of 20 mg/kg b.i.d.; assay type: functional; settings: oral; outline: as §4
[13] = biological target: Mitogen-activated protein kinase 14 (Homo sapiens, UniProt Q16539); experiment: Inhibition of Mitogen-activated protein kinase p38 alpha
Outline: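 Enzyme was activated recombinant human GST-p38α.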

[14] = biological target: Protein kinase C, PKC; classical (Rattus norvegicus, UniProt P05696+P68403+P63319); experiment: Inhibition of rat brain Protein kinase C
Outline: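 Enzyme was purified rat brain PKC, a mixture of the Ca2+-dependent α, β and γ isozymes.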

[15] = biological target: Serine/threonine-protein kinase Chk2 (Homo sapiens, UniProt O96017); experiment: Inhibition of Serine/threonine-protein kinase Chk2 (CDS1 receptor)
[16] = biological target: T2, Serine/threonine-protein kinase Chk1 (Homo sapiens, UniProt O14757); experiment: Inhibition of Serine/threonine-protein kinase Chk1; outline: as §3
T2 sequence (O14757 whole entry): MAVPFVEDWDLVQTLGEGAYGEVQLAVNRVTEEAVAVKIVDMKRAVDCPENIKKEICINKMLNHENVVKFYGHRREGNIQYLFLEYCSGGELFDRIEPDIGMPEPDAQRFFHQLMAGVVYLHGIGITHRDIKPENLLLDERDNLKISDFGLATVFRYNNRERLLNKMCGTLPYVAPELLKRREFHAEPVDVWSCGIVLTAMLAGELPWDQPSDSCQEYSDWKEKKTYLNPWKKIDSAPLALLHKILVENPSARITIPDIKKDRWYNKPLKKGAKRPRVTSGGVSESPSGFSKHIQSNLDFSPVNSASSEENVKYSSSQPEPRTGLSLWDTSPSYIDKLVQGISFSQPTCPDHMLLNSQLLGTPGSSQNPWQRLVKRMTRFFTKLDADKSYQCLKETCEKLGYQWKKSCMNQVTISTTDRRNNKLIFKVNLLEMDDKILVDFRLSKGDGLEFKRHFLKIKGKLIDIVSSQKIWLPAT

[17] = biological target: Vascular endothelial growth factor receptor 3 (Homo sapiens, UniProt P35916); experiment: Inhibition of Vascular endothelial growth factor receptor 3
Outline: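 Recombinant human VEGF-R3 cytoplasmic domain was expressed in baculovirus-infected insect cells and assayed by ELISA as for VEGF-R2, with PLC-γ/GST fusion substrate. […] Read-out was Eu-antiphosphotyrosine time-resolved fluorescence.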

[18] = biological target: Vascular endothelial growth factor receptor 1 (Homo sapiens, UniProt P17948); experiment: Inhibition of Vascular endothelial growth factor receptor 1; outline: as §1
Angiopoietin-1 receptor = Angiopoietin-1 receptor (Homo sapiens, UniProt Q02763); experiment: Inhibition of Tyrosine protein kinase receptor TIE-2; outline: as §1
[19] = biological target: T3, Receptor-type tyrosine-protein kinase FLT3 (Homo sapiens, UniProt P36888); experiment: Inhibition of Tyrosine-protein kinase receptor FLT3 (fms-related tyrosine kinase 3) receptor
T3 sequence (P36888 whole entry): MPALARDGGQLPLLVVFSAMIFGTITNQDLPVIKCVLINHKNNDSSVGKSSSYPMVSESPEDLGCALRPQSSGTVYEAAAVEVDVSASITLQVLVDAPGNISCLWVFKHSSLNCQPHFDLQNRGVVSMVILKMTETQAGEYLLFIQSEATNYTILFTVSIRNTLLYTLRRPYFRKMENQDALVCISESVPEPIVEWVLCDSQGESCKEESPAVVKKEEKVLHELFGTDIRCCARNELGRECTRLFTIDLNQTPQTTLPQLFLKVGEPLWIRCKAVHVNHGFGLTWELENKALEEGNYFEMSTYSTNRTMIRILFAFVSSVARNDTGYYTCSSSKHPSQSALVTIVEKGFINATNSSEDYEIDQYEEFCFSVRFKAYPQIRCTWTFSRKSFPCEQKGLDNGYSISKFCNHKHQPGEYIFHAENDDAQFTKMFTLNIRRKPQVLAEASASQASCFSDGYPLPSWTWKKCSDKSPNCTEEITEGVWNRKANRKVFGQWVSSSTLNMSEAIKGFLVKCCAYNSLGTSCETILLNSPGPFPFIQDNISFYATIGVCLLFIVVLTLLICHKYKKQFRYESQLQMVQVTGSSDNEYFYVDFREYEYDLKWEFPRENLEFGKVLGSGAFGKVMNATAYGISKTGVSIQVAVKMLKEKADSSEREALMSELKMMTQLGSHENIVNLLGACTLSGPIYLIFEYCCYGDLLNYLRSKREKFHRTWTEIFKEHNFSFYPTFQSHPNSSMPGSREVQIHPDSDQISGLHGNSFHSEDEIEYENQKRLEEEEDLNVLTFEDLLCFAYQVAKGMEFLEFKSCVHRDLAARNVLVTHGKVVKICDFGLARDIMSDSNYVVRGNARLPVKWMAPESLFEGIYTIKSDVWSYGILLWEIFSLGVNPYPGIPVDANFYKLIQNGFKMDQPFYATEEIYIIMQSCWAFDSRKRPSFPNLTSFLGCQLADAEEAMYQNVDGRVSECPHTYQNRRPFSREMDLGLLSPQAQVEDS
Outline: (§5)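 Recombinant human cytoplasmic kinase domains (TrkA, Flt-3) expressed in baculovirus-infected insect cells. […] Eu-N1 antiphosphotyrosine detection by time-resolved fluorescence.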

[20] = biological target: Mitogen-activated protein kinase 8 (Homo sapiens, UniProt P45983); experiment: Inhibition of c-Jun N-terminal kinase 1-beta 1
[21] = biological target: High affinity nerve growth factor receptor (Homo sapiens, UniProt P04629); experiment: Inhibition of TrkA receptor; outline: as §5
[22] = biological target: T1, Vascular endothelial growth factor receptor 2; experiment: Inhibition of human Vascular endothelial growth factor receptor 2
Outline: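 Baculovirus-expressed recombinant human VEGF-R2 cytoplasmic domain was assayed by ELISA with a GST–phospholipase C-γ fusion substrate. […] Eu-N1 antiphosphotyrosine was added for 1 h at 37 °C and read by time-resolved fluorescence. IC50 came from nonlinear sigmoidal fits, averaging at least 3 determinations.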

[23] = biological target: Mast/stem cell growth factor receptor Kit (Homo sapiens, UniProt P10721); experiment: Inhibition of Proto-oncogene tyrosine-protein kinase Kit
[24] = biological target: T1, Vascular endothelial growth factor receptor 2; settings: HUVEC, 100 nM
[25] = biological target: T1, Vascular endothelial growth factor receptor 2; settings: HUVEC, 10 nM
[26] = biological target: T4, Vascular endothelial growth factor receptor (Homo sapiens) (UniProt P17948+P35916+P35968); settings: HUVEC, 100 nM
[27] = biological target: T4, Vascular endothelial growth factor receptor (Homo sapiens); settings: HUVEC, 40 nM
[28] = biological target: T4, Vascular endothelial growth factor receptor (Homo sapiens); settings: Capillary, HUVEC, 400 nM
Mus musculus [29] = experiment: Antitumor activity against SVR tumor growth in mice by administration of 23.8 mg/kg b.i.d.; assay type: functional; settings: oral; outline: as §4

T1 sequence (P35968 whole entry, the tested form may be a part): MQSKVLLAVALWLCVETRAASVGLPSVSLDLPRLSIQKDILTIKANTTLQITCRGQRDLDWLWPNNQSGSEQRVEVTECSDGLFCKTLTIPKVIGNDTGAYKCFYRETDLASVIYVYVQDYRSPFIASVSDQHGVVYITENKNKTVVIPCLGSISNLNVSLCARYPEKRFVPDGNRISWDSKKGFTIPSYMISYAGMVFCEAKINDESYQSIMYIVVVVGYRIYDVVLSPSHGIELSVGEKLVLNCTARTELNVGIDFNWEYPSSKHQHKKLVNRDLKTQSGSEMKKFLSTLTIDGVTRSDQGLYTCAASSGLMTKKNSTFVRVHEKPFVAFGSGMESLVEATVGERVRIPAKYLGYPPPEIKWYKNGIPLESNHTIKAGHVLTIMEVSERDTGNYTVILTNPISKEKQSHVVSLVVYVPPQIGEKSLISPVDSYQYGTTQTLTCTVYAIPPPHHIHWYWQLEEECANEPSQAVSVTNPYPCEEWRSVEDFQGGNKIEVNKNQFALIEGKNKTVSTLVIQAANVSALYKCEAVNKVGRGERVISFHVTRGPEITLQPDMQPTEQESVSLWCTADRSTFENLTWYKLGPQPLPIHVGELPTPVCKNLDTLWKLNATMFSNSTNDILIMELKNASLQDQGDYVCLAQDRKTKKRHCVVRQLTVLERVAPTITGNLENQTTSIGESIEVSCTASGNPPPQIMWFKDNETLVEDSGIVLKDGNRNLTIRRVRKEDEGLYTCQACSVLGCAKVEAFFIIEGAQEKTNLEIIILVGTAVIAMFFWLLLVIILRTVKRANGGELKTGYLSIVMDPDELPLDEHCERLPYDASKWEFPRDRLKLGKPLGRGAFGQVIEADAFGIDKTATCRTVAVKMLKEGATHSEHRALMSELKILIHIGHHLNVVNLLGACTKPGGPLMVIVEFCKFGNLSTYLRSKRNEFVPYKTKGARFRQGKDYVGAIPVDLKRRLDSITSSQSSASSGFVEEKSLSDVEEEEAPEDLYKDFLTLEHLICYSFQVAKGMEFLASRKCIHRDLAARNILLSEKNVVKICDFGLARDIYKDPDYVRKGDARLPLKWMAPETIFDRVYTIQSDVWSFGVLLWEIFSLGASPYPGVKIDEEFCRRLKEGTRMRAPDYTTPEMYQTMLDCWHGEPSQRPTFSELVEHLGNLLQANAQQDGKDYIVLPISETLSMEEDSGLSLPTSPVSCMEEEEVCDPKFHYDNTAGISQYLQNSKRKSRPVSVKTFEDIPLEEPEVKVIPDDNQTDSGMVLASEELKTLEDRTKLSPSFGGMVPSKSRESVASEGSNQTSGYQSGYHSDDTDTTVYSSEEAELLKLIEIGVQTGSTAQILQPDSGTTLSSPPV
T4 sequence (P17948 whole entry, looked up): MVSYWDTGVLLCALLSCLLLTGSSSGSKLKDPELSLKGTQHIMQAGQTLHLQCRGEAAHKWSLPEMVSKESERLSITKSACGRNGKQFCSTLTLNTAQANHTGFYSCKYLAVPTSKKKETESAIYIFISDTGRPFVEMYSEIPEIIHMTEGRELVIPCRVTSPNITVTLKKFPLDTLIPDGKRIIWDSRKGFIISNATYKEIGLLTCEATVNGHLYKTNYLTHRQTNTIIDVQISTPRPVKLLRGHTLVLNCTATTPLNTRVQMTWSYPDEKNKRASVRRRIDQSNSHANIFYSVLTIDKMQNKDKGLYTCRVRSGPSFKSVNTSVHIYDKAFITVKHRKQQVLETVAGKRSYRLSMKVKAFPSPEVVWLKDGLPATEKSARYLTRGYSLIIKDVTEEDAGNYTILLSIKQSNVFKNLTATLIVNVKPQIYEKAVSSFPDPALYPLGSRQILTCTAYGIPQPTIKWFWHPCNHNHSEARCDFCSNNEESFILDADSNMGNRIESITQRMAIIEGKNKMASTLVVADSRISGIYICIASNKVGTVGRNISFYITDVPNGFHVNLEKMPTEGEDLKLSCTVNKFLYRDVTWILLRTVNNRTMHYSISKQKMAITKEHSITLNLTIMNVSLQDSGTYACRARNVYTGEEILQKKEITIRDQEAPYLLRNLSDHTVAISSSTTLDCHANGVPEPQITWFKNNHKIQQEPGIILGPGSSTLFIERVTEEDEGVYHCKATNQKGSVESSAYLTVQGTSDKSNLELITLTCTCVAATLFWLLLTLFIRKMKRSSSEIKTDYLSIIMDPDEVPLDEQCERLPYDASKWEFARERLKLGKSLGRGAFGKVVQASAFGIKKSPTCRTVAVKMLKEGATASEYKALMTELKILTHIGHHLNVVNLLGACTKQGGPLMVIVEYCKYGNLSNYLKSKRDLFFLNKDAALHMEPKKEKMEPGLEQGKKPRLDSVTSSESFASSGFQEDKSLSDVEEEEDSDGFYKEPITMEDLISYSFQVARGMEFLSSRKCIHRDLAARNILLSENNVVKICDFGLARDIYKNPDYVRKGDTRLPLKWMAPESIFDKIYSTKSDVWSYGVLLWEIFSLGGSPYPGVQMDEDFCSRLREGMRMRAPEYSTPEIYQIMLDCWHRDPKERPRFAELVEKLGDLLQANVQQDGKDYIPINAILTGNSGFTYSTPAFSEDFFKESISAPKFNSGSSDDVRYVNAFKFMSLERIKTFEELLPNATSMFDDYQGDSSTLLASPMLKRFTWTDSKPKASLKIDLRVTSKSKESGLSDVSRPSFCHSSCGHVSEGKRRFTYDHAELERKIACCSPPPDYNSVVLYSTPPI
T4 sequence (P35916 whole entry, looked up): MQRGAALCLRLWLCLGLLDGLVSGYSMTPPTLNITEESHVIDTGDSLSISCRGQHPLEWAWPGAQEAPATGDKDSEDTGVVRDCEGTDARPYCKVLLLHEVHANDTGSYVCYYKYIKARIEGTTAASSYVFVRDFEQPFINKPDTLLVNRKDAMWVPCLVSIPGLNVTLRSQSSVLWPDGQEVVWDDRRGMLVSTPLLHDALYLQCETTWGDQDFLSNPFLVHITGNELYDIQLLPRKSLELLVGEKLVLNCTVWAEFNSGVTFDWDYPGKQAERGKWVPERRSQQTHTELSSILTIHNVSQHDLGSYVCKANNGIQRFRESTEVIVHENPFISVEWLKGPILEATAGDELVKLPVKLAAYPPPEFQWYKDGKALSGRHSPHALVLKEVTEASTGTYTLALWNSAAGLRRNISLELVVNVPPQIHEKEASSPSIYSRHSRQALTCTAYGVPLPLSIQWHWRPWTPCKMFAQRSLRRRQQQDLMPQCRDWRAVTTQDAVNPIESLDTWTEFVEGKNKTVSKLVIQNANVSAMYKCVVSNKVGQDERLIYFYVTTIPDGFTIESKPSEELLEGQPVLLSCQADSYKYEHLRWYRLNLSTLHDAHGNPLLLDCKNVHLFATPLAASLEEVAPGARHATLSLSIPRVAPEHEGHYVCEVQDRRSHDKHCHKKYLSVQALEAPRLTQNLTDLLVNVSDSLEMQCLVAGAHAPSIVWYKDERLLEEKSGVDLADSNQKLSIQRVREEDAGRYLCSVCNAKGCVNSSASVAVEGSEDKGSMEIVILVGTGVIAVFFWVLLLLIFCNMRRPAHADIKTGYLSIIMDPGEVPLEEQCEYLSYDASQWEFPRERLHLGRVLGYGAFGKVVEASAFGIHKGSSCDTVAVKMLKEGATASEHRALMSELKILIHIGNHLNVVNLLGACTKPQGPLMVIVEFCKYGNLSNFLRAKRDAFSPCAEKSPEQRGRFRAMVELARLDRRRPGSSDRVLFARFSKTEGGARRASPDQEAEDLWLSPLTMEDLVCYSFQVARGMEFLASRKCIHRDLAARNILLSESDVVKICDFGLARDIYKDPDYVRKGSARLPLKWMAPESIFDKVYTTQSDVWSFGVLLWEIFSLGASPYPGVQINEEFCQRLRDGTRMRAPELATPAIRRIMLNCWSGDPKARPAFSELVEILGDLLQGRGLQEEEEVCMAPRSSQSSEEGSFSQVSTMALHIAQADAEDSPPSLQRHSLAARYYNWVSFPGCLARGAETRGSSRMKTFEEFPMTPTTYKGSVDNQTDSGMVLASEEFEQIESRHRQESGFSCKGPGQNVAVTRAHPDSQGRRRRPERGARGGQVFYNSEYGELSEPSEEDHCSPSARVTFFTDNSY
T4 sequence (P35968 whole entry, looked up): as the sequence (P35968 whole entry, the tested form may be a part) above
Chain of Serine/threonine-protein kinase Chk2 (O96017 whole entry): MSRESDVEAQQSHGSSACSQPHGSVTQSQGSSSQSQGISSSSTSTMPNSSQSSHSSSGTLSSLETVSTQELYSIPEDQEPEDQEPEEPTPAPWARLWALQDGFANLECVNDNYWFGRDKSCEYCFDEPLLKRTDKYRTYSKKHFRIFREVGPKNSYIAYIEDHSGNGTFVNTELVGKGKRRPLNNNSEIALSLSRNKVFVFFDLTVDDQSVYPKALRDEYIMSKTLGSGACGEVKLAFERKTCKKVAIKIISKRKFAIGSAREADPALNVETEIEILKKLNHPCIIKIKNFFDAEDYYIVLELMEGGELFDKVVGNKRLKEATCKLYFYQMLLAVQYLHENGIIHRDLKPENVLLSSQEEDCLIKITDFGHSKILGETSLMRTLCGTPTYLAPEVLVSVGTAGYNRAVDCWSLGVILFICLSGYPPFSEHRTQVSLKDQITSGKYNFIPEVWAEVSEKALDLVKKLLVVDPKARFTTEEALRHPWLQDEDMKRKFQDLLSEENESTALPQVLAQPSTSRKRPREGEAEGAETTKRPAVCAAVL
Chain of Mitogen-activated protein kinase 8 (P45983 whole entry): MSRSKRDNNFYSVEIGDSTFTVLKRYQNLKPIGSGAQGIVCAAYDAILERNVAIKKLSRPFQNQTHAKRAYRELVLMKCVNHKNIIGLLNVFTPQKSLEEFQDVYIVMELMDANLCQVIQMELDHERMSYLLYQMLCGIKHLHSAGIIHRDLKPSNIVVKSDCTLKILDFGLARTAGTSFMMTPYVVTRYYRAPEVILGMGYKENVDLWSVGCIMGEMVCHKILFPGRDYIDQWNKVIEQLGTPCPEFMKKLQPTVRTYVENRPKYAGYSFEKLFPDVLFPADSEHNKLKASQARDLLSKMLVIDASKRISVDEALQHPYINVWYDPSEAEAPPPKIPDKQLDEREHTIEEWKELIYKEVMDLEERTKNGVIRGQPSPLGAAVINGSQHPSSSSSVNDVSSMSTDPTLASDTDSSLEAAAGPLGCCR
Chain of Vascular endothelial growth factor receptor 3 (P35916 whole entry, the tested form may be a part): as the sequence (P35916 whole entry, looked up) above

## O=C1NCc2c3c(c4[nH]c5ccccc5c4c21)Cc1ccccc1-3
[1]
  IC50: 414 nM

## CCC(CC)OCc1ccc2c(c1)c1c3c(c4c(c1n2CCCO)Cc1ccccc1-4)C(=O)NC3
[1]
  IC50: 35 nM

## CC(C)OCc1ccc2[nH]c3c4c(c5c(c3c2c1)CNC5=O)-c1ccccc1C4
[1]
  IC50: 55 nM

## O=C1NCc2c1c1c(c3c2c2cc(Br)ccc2n3CCCO)Cc2ccccc2-1
[1]
  IC50: 104 nM

## Cc1ccc2c(c1)c1c3c(c4c(c1n2CCCO)Cc1ccccc1-4)C(=O)NC3
[1]
  IC50: 163 nM

## O=C1NCc2c1c1c(c3[nH]c4ccccc4c23)Cc2ccccc2-1
[1]
  IC50: 110 nM

## CC(C)CCOCc1ccc2c(c1)c1c3c(c4c(c1n2CCCO)Cc1ccccc1-4)C(=O)NC3
[1]
  IC50: 276 nM

## CC(C)[S+]([O-])Cc1ccc2c(c1)c1c3c(c4c(c1n2CCCO)Cc1ccccc1-4)C(=O)NC3 (configuration not stated)
[1]
  IC50: 309 nM

## CC(=O)c1ccc2c(c1)c1c3c(c4c(c1n2CCCO)Cc1ccccc1-4)C(=O)NC3
[1]
  IC50: 187 nM

## O=Cc1ccc2c(c1)c1c3c(c4c(c1n2CCCO)Cc1ccccc1-4)C(=O)NC3
[1]
  IC50: 105 nM

## CC(C)(C)OCc1ccc2c(c1)c1c3c(c4c(c1n2CCCO)Cc1ccccc1-4)C(=O)NC3
[2]
  inhibition: 100%
[3]
  inhibition: 100%

## CC(C)SCc1ccc2c(c1)c1c3c(c4c(c1n2CCCO)Cc1ccccc1-4)C(=O)NC3
[4]
  inhibition: 100%

## CCCCOCc1ccc2c(c1)c1c3c(c4c(c1n2CCCO)Cc1ccccc1-4)C(=O)NC3
[4]
  inhibition: 100%

## CCCOCc1ccc2c(c1)c1c3c(c4c(c1n2CCCO)Cc1ccccc1-4)C(=O)NC3
[4]
  inhibition: 100%

## CCOCc1ccc2c(c1)c1c3c(c4c(c1n2CCCO)Cc1ccccc1-4)C(=O)NC3
[2]
  inhibition: 75%
[5]
  inhibition: 100%

## CCSCc1ccc2c(c1)c1c3c(c4c(c1n2CCCO)Cc1ccccc1-4)C(=O)NC3
[4]
  inhibition: 100%

## CC[C@@H](C)OCc1ccc2c(c1)c1c3c(c4c(c1n2CCCO)Cc1ccccc1-4)C(=O)NC3
[3]
  inhibition: 100%

## CC[C@H](C)OCc1ccc2c(c1)c1c3c(c4c(c1n2CCCO)Cc1ccccc1-4)C(=O)NC3
[3]
  inhibition: 100%

## COC(C)c1ccc2c(c1)c1c3c(c4c(c1n2CCCO)Cc1ccccc1-4)C(=O)NC3 (configuration not stated)
[2]
  inhibition: 25%
[5]
  inhibition: 100%

## CC(C)OCc1ccc2c(c1)c1c3c(c4c(c1n2CCCO)Cc1ccccc1-4)C(=O)NC3 [CEP-5214]
[6]
  Cmax: 100 ng/mL
[7]
  solubility: 10 µg/mL (≈ 22.7 µM)
[8]
  IC50: > 10000 nM
[9]
  IC50: 162 nM
Mus musculus [10]
  minimal effective dose: 3 mg/kg
Mus musculus [11]
  inhibition in vivo at 10 mg/kg: 57%
Mus musculus [12]
  inhibition in vivo at 20 mg/kg: 70%
[13]
  IC50: > 10000 nM
[14]
  IC50: > 10000 nM
[15]
  IC50: > 3000 nM
[16]
  IC50: > 3000 nM
[17]
  IC50: 4 nM
[18]
  IC50: 16 nM
Angiopoietin-1 receptor
  IC50: > 10000 nM
[19]
  IC50: 1.6 nM
[20]
  IC50: 448 nM
[21]
  IC50: > 3000 nM
[22]
  IC50: 8 nM
[23]
  IC50: 57 nM
[24]
  inhibition: 100%
[25]
  inhibition: 75%
[26]
  inhibition: 75%
[27]
  inhibition: 21%
[28]
  inhibition: 89%

## CC(C)OCc1ccc2c(c1)c1c3c(c4c(c1n2CCCOC(=O)CN(C)C)Cc1ccccc1-4)C(=O)NC3 [CEP-7055]
Mus musculus [29]
  inhibition in vivo at 23.8 mg/kg: 70%

— ChEMBL document CHEMBL1145920 (J Med Chem, 2003)
